HTR2A ag: activates the mouse 5-HT2A serotonin receptor; P35363; CHO-K1 mHTR2A beta-arrestin complementation, luminescence; percent of 30 µM serotonin response; activation, % at 7.6 µM; 0.66% of 360,000 active;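 active means activation above a run cutoff, the mean activation of all tested compounds plus 3 SD, cut at about 14% in these data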;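 further: 0% = plate median of compound wells and 100% = 30 µM serotonin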
PP5 inh: PP5 (human) phosphatase inhibition; P53041; purified PP5c, OMFP substrate fluorescence; inhibition, % at 6.7 µM; 0.18% of 320,000 active; AID 1987;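 active means inhibition above the campaign's mean inhibition across all tested compounds plus 3 SD, cut at about 9.5% in these data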;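 further: 0% = DMSO only and 100% = 100 µM cantharidin control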
Target sequence (P53041 whole entry, looked up): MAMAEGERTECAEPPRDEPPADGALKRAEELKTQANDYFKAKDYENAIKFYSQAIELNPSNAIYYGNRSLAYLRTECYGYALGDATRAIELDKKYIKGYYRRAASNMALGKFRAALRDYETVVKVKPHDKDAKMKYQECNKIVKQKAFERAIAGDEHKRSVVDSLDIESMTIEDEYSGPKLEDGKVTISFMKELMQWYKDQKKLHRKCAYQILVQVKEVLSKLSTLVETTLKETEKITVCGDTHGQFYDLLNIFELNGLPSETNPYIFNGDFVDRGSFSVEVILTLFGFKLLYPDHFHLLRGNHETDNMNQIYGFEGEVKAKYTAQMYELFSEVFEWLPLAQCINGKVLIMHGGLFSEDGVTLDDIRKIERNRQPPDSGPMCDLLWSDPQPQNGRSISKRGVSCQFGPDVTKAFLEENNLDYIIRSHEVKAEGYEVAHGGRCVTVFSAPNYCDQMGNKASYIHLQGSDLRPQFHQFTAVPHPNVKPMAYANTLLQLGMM
GASC-1 inh: inhibitors of human GASC-1 (JMJD2C) demethylase. Q9H3R0. GST-JMJD2C(1-420) H3K9me3 demethylation, DELFIA europium. inhibition, % at 2.35 µM. 0.069% of 330,000 active;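 active means more than half of a compound's replicate wells show inhibition beyond 50%, single wells judged on their own value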;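 further: signal counts dimethyl H3K9 product captured on neutravidin plate; 0% = median of DMSO wells and 100% = 0.3 times that DMSO median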
T cell modulator: T cell immune modulation candidate; 2C CD8+ T cell-vesicle binding, flow cytometry; stronger effect = lower value; response (vesicle binding), % at 7 µM; 0.068% of 330,000 active; AID 2052;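 active means response, share of CD8 T cells binding vesicles, and their 90th percentile fluorescence all below set limits, cut at about 80% in these data, passing the limit was not always enough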;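 further: values below 100% mean blocked vesicle binding to the CD8+ T cells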
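Test system: purified 2C TCR transgenic mouse naive CD8+ T cells. Probe or stimulus: QL9-peptide-loaded Drosophila micro-vesicles bearing Ld, ICAM-1 and B7-1. Incubation: binding step 1.5 h, 37 °C, antibody labelling 20 min, ice. Measured by: flow cytometry of vesicle-bound cells.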
PP1 inh: counter-screen for PP5 inhibitors: inhibitors of human PP1-alpha. purified PP1alpha, OMFP fluorescence. P62136. 0.9% of 320,000 active. inhibition, % at 6.7 µM. AID 2235;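 active means inhibition above the mean inhibition of all tested compounds plus 3 SD, computed separately for each screening campaign, cut at about 15% in these data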
PP5 inh confirm: confirmation of human PP5 phosphatase inhibitors; shares compounds with PP5 inh; Purified PP5, fluorogenic phosphatase substrate, fluorescence; inhibition, % at 6.7 µM; 22% of 460 active; in the data active means inhibition above about 9.5%
PP1 counter 3x: counter-screen for PP5 inhibitors: human PP1 phosphatase inhibition; inhibition, % at 6.7 µM; PP1 enzyme, fluorescent phosphatase substrate; shares compounds with PP5 inh; 4% of 460 active; in the data active means inhibition above about 16%
Starred values were filed as active, the others as inactive; i = inactive; . = not tested or not shown. Sampled rows, rich in hits. Any-hit rate of the full collection: about 1.7%.

SMILES	HTR2A ag	PP5 inh	GASC-1 inh	T cell modulator	PP1 inh	PP5 inh confirm	PP1 counter 3x
O=C(CCl)Nc1cn(-c2ccccc2)nc1-c1ccccc1	1	2	10	381	2	.	.
C=CCc1ccc(O)c(-c2cc(CC=C)ccc2O)c1	2	11*	17	101	6	3	6
O=C(Nc1nnc(-c2ccc3c(c2)CCCC3)o1)c1c(F)cccc1F	-2	1	3	457	7	.	.
CCOC1(/N=C(\C)NS(=O)(=O)c2ccc(Cl)cc2)C(C)=CC(=O)C=C1C	-3	-2	-3	220	-4	.	.
O=C(O)C1C2C=CC(O2)C1C(=O)Nc1cccc(C(F)(F)F)c1 (configuration not stated)	-4	33*	-14	203	9	-3	6
COc1ccc2c(c1)c(=O)oc1cc(OCC(=O)NC3CCCCC3)ccc12	7	3	-7	504	-5	.	.
CCn1c(SCC(=O)NC2CCCC2)nnc1-c1c[nH]c2ccccc12	-6	2	6	563	4	.	.
Cc1ccc(C)c(NC(=O)C(OC(=O)c2ccc(CO)cc2)c2ccccc2)c1 (configuration not stated)	-4	.	.	.	.	.	.
Cc1cccc(NC(=O)c2nc[nH]c2C(=O)N[C@@H](CCCCNC(=O)OC(C)(C)C)C(=O)OC(C)(C)C)c1	-7	11*	-5	659	3	5	6
CCOc1cc(CNc2ncc(-c3ccc(OC)cc3)n2C)ccc1O	-6	10*	8	385	0	1	-3
CC(=O)C(C(C)=O)C1(O)C(=O)c2ccccc2C1=O	1	14*	2	232	3	38*	3
Cc1ccc(N2CC(C(=O)N3CCC(C(=O)NCCCOC(C)C)CC3)CC2=O)cc1 (configuration not stated)	-5	0	-8	255	-6	.	.
Cc1ccc(S(=O)(=O)N2CCOCC2)cc1NC(=O)COC(=O)CSc1ccc(Br)cc1C	4	11*	11	390	1	1	6
CC(C)C[C@H](NC(=O)c1[nH]cnc1C(=O)N[C@@H](C)c1ccccc1)C(=O)OC(C)(C)C	-3	9.9*	-1	149	9	9.7*	9
O=c1oc2ccc(Cl)cc2nc1/C=C(\O)c1cccs1	0	12*	8	511	1	-4	-3
Cc1snc(S(=O)(=O)/C(C#N)=N\Nc2ccccc2)c1C#N	-5	0	-1	374	-1	.	.
Cc1cc(-c2ccc(C)c(S(=O)(=O)NCCCN3CCN(c4ccccc4)CC3)c2)on1	-9	0	-9	101	-2	.	.
O=C(Nc1ccc(Oc2ccccc2)nc1)C1CCCCN1Cc1ccco1 (configuration not stated)	-3	-1	10	811	-3	.	.
O=C1C2C3C=CC(CC3)C2C(=O)N1c1ccc(Cl)cc1Cl (configuration not stated)	-3	0	-6	278	4	.	.
C=CCc1c(C)nc(SC)nc1Nc1ccc(C(=O)O)cc1	-2	11*	4	258	-2	-5	-4
Oc1cccc(/C=N/Nc2cc(N3CCCC3)nc(N3CCCC3)n2)c1	-3	16*	1	147	3	37*	10
CCOC(=O)NC(NC(=S)Nc1ccccc1[N+](=O)[O-])C(Cl)(Cl)Cl (configuration not stated)	-6	11*	-4	.	-5	-6	-4
COc1ccc(C(=O)Nc2ccc(OCC(F)(F)C(F)F)c(C(F)(F)F)c2)cc1OC	-4	12*	9	346	11	11*	8
COc1ccc(C(C(=O)NC2CCCC2)n2c(C3CCN(C(C)=O)CC3)nc3ccccc32)cc1 (configuration not stated)	-4	.	.	.	.	.	.
C[C@H](NC(=O)c1nc[nH]c1C(=O)N[C@@H](CCCCNC(=O)OC(C)(C)C)C(=O)OC(C)(C)C)C(=O)OC(C)(C)C	0	9.6*	9	713	8	5	6
SMILES	HTR2A ag	PP5 inh	GASC-1 inh	T cell modulator	PP1 inh	PP5 inh confirm	PP1 counter 3x
O=C1C(c2ccccc2)=[N+]([O-])c2ccccc21	-1	10*	-8	522	-3	36*	88*
CCN(C1CCCCC1)S(=O)(=O)c1ccc(OC)c(C)c1	1	6	0	195	4	.	.
CCOC(=O)c1c(-c2cccc3ccccc23)csc1NC(=O)C1C2CCC(O2)C1C(=O)O (configuration not stated)	0	11*	-3	225	6	0	2
Cc1ccc(C)c(N2CCN(C(=O)Cc3ccc(-n4c(=O)[nH]c5ccsc5c4=O)cc3)CC2)c1	-1	13*	1	241	-4	-4	-4
O=C(Cc1ccccc1)N/N=C/c1ccc(-c2ccc([N+](=O)[O-])cc2)o1	1	1	1	380	5	.	.
COc1ccccc1-c1sc2cc3c(cc2c1C#Cc1cncn1C)OCO3	-4	.	-28	0	.	.	.
CCCc1[nH]c2ccc(C#N)cc2c1CCC	0	13*	6	196	2	7	6
N=c1c(C(=O)NCc2ccco2)cc2c(=O)n3ccccc3nc2n1Cc1ccccc1	0	3	9	89	8	.	.
Oc1ccc(/C=N/Nc2cc(N3CCCC3)nc(N3CCCC3)n2)cc1	-4	16*	-3	294	3	37*	14
CCC(C)[C@H](NC(=O)N1CC(=O)Nc2ccccc21)C(=O)N1CCC(C(=O)O)CC1 (some centres not stated)	5	-3	-36	383	0	.	.
N#Cc1c(N2CCCC2)nc(N)c2c(N)nc(N3CCCC3)cc12	6	16*	-11	392	6	25*	18*
ONC(=Nc1ccccc1Cl)c1ccccc1Cl	2	13*	-16	211	2	-1	0
CCOC(=O)Cc1csc(NC(=O)c2ccc(C)cc2)n1	2	-1	16	i	-3	.	.
Cc1ccc(NC2=C(N3CCOCC3)C(=O)c3ccccc3C2=O)cc1	0	10*	-9	283	1	30*	-1
CCC(=O)NC(c1cc(Cl)c2cccnc2c1O)C(C)C (configuration not stated)	-21	-1	3	373	-3	.	.
CCOc1cc2c(C#N)c(N3CCCC3)nc(N)c2c(N)n1	3	1	-1	622	1	.	.
Cn1cc(CNCCCn2ncc3ccccc32)c(-c2ccccc2F)n1	-9	16*	5	148	-10	-4	-7
Cc1snc(S(=O)(=O)/C(C#N)=N/Nc2ccc(C(F)(F)F)cc2)c1C#N	5	10*	14	156	6	7	12

Screening data as filed in PubChem BioAssay.
